# In the library only some 1.3% were active in any assay of this set; here they are far more common.
# Rpn11 block – Rpn11 (human) deubiquitinase inhibition; 360,000 tested, 0.59% active; inhibition, % at 20 µM; AID 588493; O00487; human 26S proteasome, Ub4-pepOG fluorescence polarization; 20S core pre-blocked with epoxomicin;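 active = inhibition at 20 µM, scaled to each plate's controls, above about 33%, limit read from the data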
# HNF4A DNA FP – change in binding of human HNF4 alpha to DNA | P41235 | activity change, % at 10 µM | 360,000 tested, 0.3% active | HNF4a-FITC DNA binding, fluorescence polarization, 1 h | AID 1224865; in the data active = activity change above about 30%, passing the limit was not always enough
# Target sequence (P41235 whole entry, looked up): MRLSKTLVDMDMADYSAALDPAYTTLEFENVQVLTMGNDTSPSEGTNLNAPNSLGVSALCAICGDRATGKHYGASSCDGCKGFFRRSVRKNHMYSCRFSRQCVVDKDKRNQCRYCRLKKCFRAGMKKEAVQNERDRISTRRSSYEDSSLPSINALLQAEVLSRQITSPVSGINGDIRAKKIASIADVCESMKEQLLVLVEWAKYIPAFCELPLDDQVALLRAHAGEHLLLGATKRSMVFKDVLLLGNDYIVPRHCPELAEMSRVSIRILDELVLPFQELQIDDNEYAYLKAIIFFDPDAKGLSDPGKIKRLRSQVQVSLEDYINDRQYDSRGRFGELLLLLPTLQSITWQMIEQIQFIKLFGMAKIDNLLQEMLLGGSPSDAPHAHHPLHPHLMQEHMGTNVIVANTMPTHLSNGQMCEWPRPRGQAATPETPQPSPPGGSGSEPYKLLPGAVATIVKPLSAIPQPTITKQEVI
# aDG glyco act – alpha-DG glycosylation activation | Pro5-aDG cells, alpha-DG glycosylation AlphaScreen (IIH6); 0% Pro5, 100% B10-LARGE cell signal | activation, % at 10 µM | 360,000 tested, 0.22% active | AID 624168;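 active = activation of at least 8% versus controls, or a plate z-score of at least 8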;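 also: Pro5 are CHO cells carrying HIG-tagged alpha-DG that lacks glycosylation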
# TPT1 inh – C. albicans TPT1 enzyme inhibition. recombinant caTPT1, FP RNA substrate dephosphorylation. inhibition, % at 5 µM. 300,000 tested, 0.81% active. AID 1962;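 active = inhibition above the mean of all tested compounds plus 3 SD, set per screening campaign, cut at about 24% in these data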
# CSN deneddyl inh – inhibitors of human CSN-mediated cullin deneddylation; Purified CSN, SCF-Nedd8-OG deneddylation, fluorescence polarization; inhibition, % at 12.5 µM; 360,000 tested, 0.38% active; Q92905;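 active = pattern-corrected inhibition above about 35%, with an unprinted fluorescence ratio check between 0.5 and 1.5, limit read from the data, passing the limit was not always enough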
#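 Assay system: Purified human Csn5 enzyme expressed in HEK293T cells | Amount: Enzyme 0.24 nM | Measured by: Fluorescence polarization readout | Medium: Tris/NaCl/DTT buffer, pH 7.5 | Compound dosing: One concentration, 12.5 µM, 0.25% DMSO | Times: 90 min incubation of compound, enzyme and substrate at room temperature | Control set: no-enzyme wells high, enzyme-with-substrate wells low | Read-out: % inhibition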
# XiGFP reactiv – activators of X-chromosome reactivation in mouse fibroblasts | 360,000 tested, 0.055% active | activation, % at 7.58 µM | XiGFP mouse fibroblasts, % GFP-positive cells imaging, 3 d; cells co-treated with 5-aza-dC sensitizer; scaled so ellipticine positive control = 100%;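 active = mean normalized replicate activation at least 10% and every replicate at or above 10%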
#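 Assay system: SV40-immortalized XiGFP fibroblast cells, line 68-5-11; buffer or medium: DMEM plus 5-aza-dC sensitizer; compound: one concentration, pinned; timing: compounds 3 days, fix/stain 15 min at room temperature; benchmarks: positive control ellipticine, 6 µM final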
# Numbers stand for hits; n = inactive; u = inconclusive; x = not tested or not shown.
SMILES,Rpn11 block,HNF4A DNA FP,aDG glyco act,TPT1 inh,CSN deneddyl inh,XiGFP reactiv
Cc1ccc(S(=O)(=O)Nc2ccc3c(c2)C(=O)N([C@@H](C)CO)C[C@@H](C)[C@H](CN(C)S(=O)(=O)c2ccc(F)cc2)OCCCC[C@@H](C)O3)cc1,x,x,x,x,x,n
COc1cccc(C2C(C#N)=C(N)OC(C(C)(C)C)=C2C#N)c1 (stereo unspecified),n,n,n,n,n,x
O=C(Nc1ccc(F)cc1)C(c1ccccc1)N1CCN(CC(=O)N2CCCC2)CC1 (stereo unspecified),n,n,n,x,n,n
COC1=CC(=O)c2nc(Cl)ccc2C1=O,n,n,n,x,n,u
Cc1cc(N2CCN(c3nc4ccccc4s3)CC2)n2ncnc2n1,n,n,4.2,n,n,x
COCCCn1c(C(=O)Nc2ccc3c(c2)OCO3)cc2c(=O)n3cccc(C)c3nc21,n,n,n,x,42,n
O=c1oc2ccccc2cc1-c1nc2ccccc2o1,n,n,n,n,n,x
Fc1ccc(Nc2cccc3nccnc23)cc1,n,n,n,n,n,n
COc1cccc(OC)c1-c1nn2c(-c3cc(-c4ccccc4)n[nH]3)nnc2s1,n,225,n,n,n,x
COc1ccc(CN2CC3(CCN(S(=O)(=O)c4ccc(C)cc4)CC3)c3c([nH]c4cc(OC)ccc34)[C@H]2CO)cc1,x,x,x,x,x,n
CC(C)C(=O)Nc1ccc2c(c1)C(=O)N(C)[C@@H]1CC[C@H](CC(=O)NCc3cccc(F)c3)O[C@H]1CO2,x,x,x,x,x,n
O=C1c2cc(Cl)ccc2OC2(CCNCC2)C12CC(c1ccc(Cl)cc1)=NO2 (stereo unspecified),n,n,n,n,68,x
COC(=O)Cc1c(O)ccn(CCc2c[nH]c3ccccc23)c1=O,n,n,n,n,74,n
O=C(Nc1cc(F)ccc1F)N1CC(=O)N2[C@H](CO)[C@H](c3ccc(C#CC4CCCC4)cc3)[C@H]2C1,x,x,x,x,x,n
CCN1C(=S)SC(=O)C1=C1C=C(C)OC(C)=C1,x,n,n,n,n,x
COc1cc(OC)c2c(O)c3c(c(-c4c5c(c(O)c6c(OC)cc(OC)cc46)CO[C@@H](C)[C@H]5O)c2c1)[C@H](O)[C@H](C)OC3,72,n,n,n,n,x
Cc1ccccc1NC(=O)CSc1ccsc1[N+](=O)[O-],n,n,n,n,35,n
Cc1cc(/C=N/n2cnnc2)c(C)n1-c1ccc(OCc2ccccc2F)cc1,n,n,5.9,n,n,x
COC(=O)c1cc(S(=O)(=O)N2c3ccccc3CC2C)cn1C (stereo unspecified),n,n,n,n,37.8,n
C=CCN1C(=O)/C(=C/c2ccsc2)SC1=S,n,n,n,n,n,n
O=C(O)Cn1cc(/C=N/Nc2ccc([N+](=O)[O-])cn2)c2ccccc21,n,n,n,x,n,n
Cc1ccn2cc(-c3ccc4c(c3)NC(=O)CO4)nc2c1,n,n,n,n,54,n
Cc1cc(NC(=O)CSc2nc3cc(Cl)ccc3s2)no1,n,n,n,n,n,x
Cn1ccc2c(N(Cc3ccccc3)Cc3ccccc3)cc3c(c21)C1CCC3O1 (stereo unspecified),n,n,n,x,84.4,x
CCCNc1c(NS(=O)(=O)c2ccc(NC(=O)CC)cc2)c(=O)oc2ccccc12,n,n,6.5,n,n,n
SMILES,Rpn11 block,HNF4A DNA FP,aDG glyco act,TPT1 inh,CSN deneddyl inh,XiGFP reactiv
CCC1CCCCN1C(=O)c1cc(COc2ccc3ncccc3c2)on1 (stereo unspecified),n,n,7.6,n,n,n
CN1CCCCN2[C@@H](CO)[C@H](c3ccc(Br)cc3)[C@@H]2C1,x,x,x,x,x,n
Cc1ccc(Cn2c(=N)n(CC(=O)c3ccccc3)c3ccccc32)cc1,n,n,12,n,n,n
Cc1cc(C)c(S(C)(=O)=O)c(S(=O)(=O)c2ccc(Cl)cc2)n1,n,n,n,n,n,x
Cc1cc(=O)oc(C)c1C(=O)n1nc(C)c2c1C[C@@H]1[C@H]2C1(C)C,n,52,n,n,n,x
Cc1ccc(N2C(=O)c3cccc4c(N)ccc(c34)C2=O)c2cccnc12,x,n,n,n,n,116
Cc1cc(=O)oc2c(C)c(OC(C)C(=O)NCCN3CCOCC3)ccc12 (stereo unspecified),n,n,n,n,n,n
C[C@H]1COCc2cnnn2CC[C@H](Cc2ccccc2)C(=O)N1,x,x,x,x,x,n
O=C1/C(=C/c2ccco2)Cc2ccccc21,n,n,n,n,n,n
COc1ccc(CN(C)Cc2nc(Cc3ccccc3Cl)no2)cc1OC,n,n,n,n,n,33
NC1=C(Cl)C(=O)c2ccccc2C1=O,n,n,22,x,n,n
C[C@@H]1CN([C@@H](C)CO)S(=O)(=O)c2ccc(-c3cccc(F)c3)cc2O[C@H]1CN(C)CC1CC1,x,x,x,x,x,n
OCCCc1nc2n(n1)C(c1ccccc1Cl)C=C(c1cccs1)N2 (stereo unspecified),n,n,n,24.2,n,x
O=C1N/C(=N/O)S/C1=C/c1cccc([N+](=O)[O-])c1,n,n,n,n,n,n
Cc1cccc(Oc2cc([N+](=O)[O-])cc3c2C(=O)Nc2ccccc2O3)c1,x,n,n,n,39,n
CO[C@@H](CN(C)C(=O)c1ccccc1F)[C@H](C)CN([C@@H](C)CO)S(=O)(=O)c1ccc(Cl)cc1,x,x,x,x,x,n
COc1ccc(N=C2S/C(=C\c3ccc(OCC(=O)O)cc3)C(=O)N2CCc2c[nH]c3ccccc23)cc1,n,n,n,x,36,n
COC(=O)c1c(-c2ccc(OC)c(OC)c2)csc1N,n,n,n,n,n,x
CCOC(=O)COc1ccc(Br)cc1/C=C/c1[nH]c(=O)[nH]c(=O)c1[N+](=O)[O-],n,n,n,n,39,n
CN(Cc1nc(CCc2ccccc2)no1)Cc1cccs1,n,n,n,n,n,40
CC(C)NC(=O)Nc1cccc2c1O[C@@H](CN(C)C)[C@@H](C)CN(C)C2=O,x,x,x,x,x,n
O=C1C2C(C(=O)N1Cc1ccco1)C1C=CC2C12CC2 (stereo unspecified),n,n,n,n,n,x
C[C@@H]1CN([C@H](C)CO)C(=O)Cc2cc(NC(=O)CCN3CCOCC3)ccc2O[C@@H]1CN(C)S(=O)(=O)c1ccc(Cl)cc1,x,x,x,x,x,n
CC(=O)c1c(C)oc2c1C(=O)c1ccccc1C2=O,n,n,9.8,n,n,n

# Compound activity from PubChem.
